Results as given in ChEMBL document CHEMBL1135765, “Synthesis of 3' '-substituted TSAO derivatives with anti-HIV-1 and anti-HIV-2 activity through an efficient palladium-catalyzed cross-coupling approach” (J Med Chem, 2002).

What was measured:
MT4 = test: Cytotoxic concentration required to inhibit MT-4 cell proliferation by 50%; format: functional; conditions: Homo sapiens
Procedure, shortened: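 Mock-infected MT-4 cells (3 × 10⁵/mL) incubated with compound dilutions; CC₅₀ is the concentration that reduces the number of viable MT-4 cells by 50%.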

[1] = system: Human immunodeficiency virus 2; test: Effective concentration required to inhibit HIV-2 induced cytopathicity in MT-4 cell culture by 50%.; format: functional, organism-based; conditions: Human immunodeficiency virus 2, MT4
Procedure, shortened: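 MT-4 cells at 3 × 10⁵/mL infected with HIV-1 or HIV-2 at ~100 CCID₅₀ per mL, mixed 1:1 with compound dilutions. Cytopathicity read by trypan blue dye exclusion after 5 days. EC₅₀ is the concentration giving 50% protection against the virus-induced loss of cell viability.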

[2] = Effective concentration required to inhibit HIV-1 induced cytopathicity in MT-4 cell culture by 50%.; conditions: mt4
[3] = system: Human immunodeficiency virus 2; test: Effective concentration required to inhibit HIV-2 induced cytopathicity in CEM cell culture by 50%.; format: functional, organism-based; conditions: Human immunodeficiency virus 2, CCRF-CEM
Procedure, shortened: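 CEM cells at 4 × 10⁵/mL infected with HIV-1 or HIV-2 at ~100 CCID₅₀ per mL, mixed 1:1 with compound dilutions. Giant cell formation scored microscopically after 4 days. EC₅₀ is the concentration inhibiting virus-induced cytopathicity by 50%.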

CCRF-CEM = test: Cytostatic concentration required to inhibit CEM cell proliferation by 50%; format: functional; conditions: Homo sapiens
Procedure, shortened: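 CEM cells (4 × 10⁵/mL) exposed to compound dilutions without virus; CC₅₀ is the concentration that inhibits CEM cell proliferation by 50%.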

Row | SMILES | CC50 (MT4) [µM] | EC50 [1] [µM] | EC50 [2] [µM] | EC50 [3] [µM] | CC50 (CCRF-CEM) [µM]
1 | Cc1cn([C@@H]2O[C@H](CO[Si](C)(C)C(C)(C)C)C3(OS(=O)(=O)C=C3N)[C@H]2O[Si](C)(C)C(C)(C)C)c(=O)[nH]c1=O (stereo partly specified) | 12 | > 10 | 0.06 | > 10 | 
2 | Cc1cn([C@@H]2O[C@H](CO[Si](C)(C)C(C)(C)C)[C@@]3(OS(=O)(=O)C=C3N)[C@H]2O[Si](C)(C)C(C)(C)C)c(=O)n(C)c1=O | 230 | > 250 |  | > 250 | 
3 | Cc1cn([C@@H]2O[C@H](CO[Si](C)(C)C(C)(C)C)[C@@]3(OS(=O)(=O)C(I)=C3N)[C@H]2O[Si](C)(C)C(C)(C)C)c(=O)[nH]c1=O | 4.3 | > 2 |  | > 2 | 4
4 | Cc1cn([C@@H]2O[C@H](CO[Si](C)(C)C(C)(C)C)[C@@]3(OS(=O)(=O)C(CC(N)=O)=C3NCC(N)=O)[C@H]2O[Si](C)(C)C(C)(C)C)c(=O)n(C)c1=O | 3.2 | > 2 |  | > 2 | 3.9
5 | Cc1cn([C@@H]2O[C@H](CO[Si](C)(C)C(C)(C)C)[C@@]3(OS(=O)(=O)C(/C=C/CO)=C3N)[C@H]2O[Si](C)(C)C(C)(C)C)c(=O)n(C)c1=O | 13 | > 10 |  | 5.7 | 18
6 | C=CC1=C(N)[C@@]2(OS1(=O)=O)[C@@H](CO)O[C@@H](n1cc(C)c(=O)[nH]c1=O)[C@@H]2O[Si](C)(C)C(C)(C)C | 47 | > 50 |  | > 50 | 76
7 | Cc1cn([C@@H]2O[C@H](CO[Si](C)(C)C(C)(C)C)[C@@]3(OS(=O)(=O)C(Cl)=C3N)[C@H]2O[Si](C)(C)C(C)(C)C)c(=O)[nH]c1=O | 5.4 | > 10 |  | > 10 | 7
8 | Cc1cn([C@@H]2O[C@H](CO[Si](C)(C)C(C)(C)C)[C@@]3(OS(=O)(=O)C(Br)=C3N)[C@H]2O[Si](C)(C)C(C)(C)C)c(=O)[nH]c1=O | 18 | > 10 |  | > 10 | 17
9 | Cc1cn([C@@H]2O[C@H](CO[Si](C)(C)C(C)(C)C)[C@@]3(OS(=O)(=O)C(c4ccccc4)=C3N)[C@H]2O[Si](C)(C)C(C)(C)C)c(=O)[nH]c1=O | 55 | > 50 |  | > 2 | 37
10 | CC#CC1=C(N)[C@@]2(OS1(=O)=O)[C@@H](CO[Si](C)(C)C(C)(C)C)O[C@@H](n1cc(C)c(=O)n(C)c1=O)[C@@H]2O[Si](C)(C)C(C)(C)C | 3.3 | > 2 |  | > 2 | 5
11 | Cc1cn([C@@H]2O[C@H](CO[Si](C)(C)C(C)(C)C)[C@@]3(OS(=O)(=O)C(c4ccccc4)=C3N)[C@H]2O[Si](C)(C)C(C)(C)C)c(=O)n(C)c1=O | 24 | > 50 |  |  | 65
12 | Cc1cn([C@@H]2O[C@H](CO[Si](C)(C)C(C)(C)C)[C@@]3(OS(=O)(=O)C(c4ccsc4)=C3N)[C@H]2O[Si](C)(C)C(C)(C)C)c(=O)n(C)c1=O | 3.9 | > 2 |  | > 2 | 33
13 | C=CCC1=C(N)[C@@]2(OS1(=O)=O)[C@@H](CO[Si](C)(C)C(C)(C)C)O[C@@H](n1cc(C)c(=O)n(C)c1=O)[C@@H]2O[Si](C)(C)C(C)(C)C | 82 | > 50 |  | > 50 | 45
14 | CNC1=C(C)S(=O)(=O)O[C@@]12[C@@H](CO[Si](C)(C)C(C)(C)C)O[C@@H](n1cc(C)c(=O)n(C)c1=O)[C@@H]2O[Si](C)(C)C(C)(C)C | > 250 | > 250 |  | > 250 | 234
15 | CC1=C(N)[C@@]2(OS1(=O)=O)[C@@H](CO[Si](C)(C)C(C)(C)C)O[C@@H](n1cc(C)c(=O)n(C)c1=O)[C@@H]2O[Si](C)(C)C(C)(C)C | > 250 | > 250 |  | > 50 | 10
16 | C=CCNC1=CS(=O)(=O)O[C@@]12[C@@H](CO[Si](C)(C)C(C)(C)C)O[C@@H](n1cc(C)c(=O)n(C)c1=O)[C@@H]2O[Si](C)(C)C(C)(C)C | 25 | > 50 |  | > 50 | 126
17 | COC(=O)/C=C/C1=C(N)[C@@]2(OS1(=O)=O)[C@@H](CO[Si](C)(C)C(C)(C)C)O[C@@H](n1cc(C)c(=O)n(C)c1=O)[C@@H]2O[Si](C)(C)C(C)(C)C | 55 | > 10 |  | > 2 | 37
18 | C=CC1=C(N)[C@@]2(OS1(=O)=O)[C@@H](CO[Si](C)(C)C(C)(C)C)O[C@@H](n1cc(C)c(=O)[nH]c1=O)[C@@H]2O[Si](C)(C)C(C)(C)C | 24 | 3.3 |  | 4 | 36
19 | CCOC(=O)/C=C/C1=C(N)[C@@]2(OS1(=O)=O)[C@@H](CO[Si](C)(C)C(C)(C)C)O[C@@H](n1cc(C)c(=O)[nH]c1=O)[C@@H]2O[Si](C)(C)C(C)(C)C | 40 | > 50 |  | > 10 | 174
20 | COC(=O)/C=C/C1=C(N)[C@@]2(OS1(=O)=O)[C@@H](CO[Si](C)(C)C(C)(C)C)O[C@@H](n1cc(C)c(=O)[nH]c1=O)[C@@H]2O[Si](C)(C)C(C)(C)C | 29 | 9.9 |  | 7.3 | 39
21 | Cc1cn([C@@H]2O[C@H](CO[Si](C)(C)C(C)(C)C)[C@@]3(OS(=O)(=O)C(I)=C3N)[C@H]2O[Si](C)(C)C(C)(C)C)c(=O)n(C)c1=O | 3.9 | > 10 |  | > 2 | 5.6
22 | Cc1cn([C@@H]2O[C@H](CO[Si](C)(C)C(C)(C)C)[C@@]3(OS(=O)(=O)C(/C=C/CO)=C3N)[C@H]2O[Si](C)(C)C(C)(C)C)c(=O)[nH]c1=O | 17 | 5.4 |  | 1.2 | 18
